This note sets out measurements from ChEMBL document CHEMBL1153829, “Exploiting chemical libraries, structure, and genomics in the search for kinase inhibitors” (Science, 1998).

SMILES strings stand for the structures. Active and inactive are the calls of the source. Unless noted, the rule behind the calls is not given here.

Assay [1] concerns Saccharomyces cerevisiae. In words: Increase in HSP12 mRNA level in delta snq2, delta pdr5 and delta erg6 knock out yeast YRP1 at 25 µM after 2 hrs by high-density oligonucleotide array. The format is functional, organism-based. Conditions: […]. The essentials:
(§1)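 Drug-sensitized S. cerevisiae cultures grown to late logarithmic phase, then exposed to 25 μM inhibitor for 2 h. Polyadenylated mRNA isolated, converted to biotin-labeled cRNA and hybridized to a set of four high-density arrays carrying more than 260,000 25-nucleotide oligomers. Transcripts scored as changed when they shifted more than twofold in triplicate hybridizations for each of two independent experiments.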

Assay [2] concerns Saccharomyces cerevisiae. In words: Effect on YNR009w gene expression in delta snq2, delta pdr5 and delta erg6 knock out yeast YRP1 assessed as change in mRNA level at 25 µM after 2 hrs by high-density oligonucleotide array. The format is functional, organism-based. Conditions: […]. In outline: as §1
Assay [3] concerns Saccharomyces cerevisiae. In words: Effect on HTA2 gene expression in delta snq2, delta pdr5 and delta erg6 knock out yeast YRP1 bearing cdc28-4 mutant allele assessed as change in mRNA level at 25 µM after 2 hrs by high-density oligonucleotide array. The format is functional, organism-based. As to conditions: […].
The nature of assay [4]: Induction of microtubule […].
In another assay the test system is Nucleic Acid. The assay can be described thus: Induction of condensation of DNA. The format is nucleic-acid assay.
For assay [5], the system named is Saccharomyces cerevisiae. The assay can be described thus: Growth inhibition of delta snq2, delta pdr5 and delta erg6 knock out yeast YRP1 after 2 hrs. The format is functional.
In assay [6] the test system is Saccharomyces cerevisiae. The assay can be described thus: Downregulation of EGT2 mRNA expression in delta snq2, delta pdr5 and delta erg6 knock out yeast YRP1 at 25 µM after 2 hrs by high-density oligonucleotide array. The format is functional, organism-based. As to conditions: 25 M. In outline:
as §1

Take `CC(C)n1cnc2/c(=N/c3cccc(Cl)c3)nc(NCCO)[nH]c21`: the result (with Saccharomyces cerevisiae [1]; with Saccharomyces cerevisiae [2]; in the assay on Saccharomyces cerevisiae [3]; in assay [4]; with Nucleic Acid; with Saccharomyces cerevisiae [6]) was Active. Moreover, halving of growth in the assay with Saccharomyces cerevisiae [5] (GI50) required 30 µM.
Turning to `CN1CC[C@H](c2c(O)cc(O)c3c(=O)cc(-c4ccccc4Cl)oc23)[C@H](O)C1` [ALVOCIDIB], the result with Saccharomyces cerevisiae [1], in the assay with Saccharomyces cerevisiae [2], in the assay with Saccharomyces cerevisiae [3] and with Saccharomyces cerevisiae [6] was Active.
